The chains are these.
B1: tRNA (parent)
chain: GUUCCGUUGGCGUAAUGGUAACGCGUCUCCCUCCUAAGGAGAAGACUGCGGGUUCGAGUCCCGUACGGAACG

Variants at the floor of the assay were thinned out. Where only a bound is given, the exact number is not on record here.

Variants of B1 are the subject of the series. The experiment in a line: yeast fitness relative to wild type (ratio to wild type); higher = fitter; tRNA-Arg(CCU), competitive growth, 37 C, YPD. Summed up: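 Start and end populations of a pooled competition were compared by 100-nucleotide paired-end sequencing of gene amplicons. The Saccharomyces cerevisiae strains carried tRNA-Arg(CCU) gene variants at the native genomic locus, synthesised with a 3% per-site mutation rate at 69 sites, and competed in YPD at 37°C for 24 hours in six parallel replicates. Darwinian fitness relative to wild type was based on the change in genotype frequencies. Genotypes required ≥ 100 starting reads, and estimates < 0.5 were set to 0.5.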
In the case of GUUCCAUUGGCGUAAUGGUAACGCGUCUCCCUCCUACGGGGAAGACUGCGGGUUCGAGUCCCGUACGGAACG [G6A A37C A40G], the yeast fitness was not above 0.5.
GUUCCAUUGGCGUAAUGGUAGCACGUCUCCCUCCUAAGGAGAAGACUGCGGGUUCGACUCCCGUACGGAACG [G6A A21G G23A G58C]: the yeast fitness is not above 0.5.
On to GUUCCAUUGGCGUAAUGGUAGCGCGUCUCCCUCCUAAGGAGAAGAAUGCGGGUUUAAGUCCCGUACGGAACG [G6A A21G C46A C55U G56A], for which the yeast fitness is not above 0.5.
For GUUCCAUUGGCGUAAUGGUAACGCGUCUCCCUCCUCGGGAGAAGACUGCGGAUUCGAGUCCCGUACGGAUCG [G6A A36C A37G G52A A70U], the yeast fitness is not above 0.5.
The value for GUUCCAUUGGCGUAAUGGUAACGCGUCUCCCUCCUGAGGAGACGACUGCGGGUUCGAGUCCCGUACGGCACG [G6A A36G A43C A69C] was not above 0.5; that for GUUCCAUUGGCGUAAUGGUCACGCGUCUCCCUCCUAAGGAGAAGACUGCGGGUUCGAGUCGCGUACGCAACG [G6A A20C C61G G68C] was not above 0.5.
As for GUUCCAUUGGCGUAAUGGUACCGCGUCUCCCUCCUAAGGAGAAGACUGAGGGUUCGAGUCCCGUACGGAGCG [G6A A21C C49A A70G], the yeast fitness was not above 0.5.
The value for GUUCCAUUGGCGUAAUGGUGACGCGUCUCCGUCCUAAGGAGAAGAUUGCGGGUUCGAGUCCCGUACAGAACG [G6A A20G C31G C46U G67A] was not above 0.5.
Consider GUUCCAUUGGCGUAAUGGUAACGCGUCUCCCUCCUAUGGCGAAGACUGCGGGUUCGAGUCCCGUACGGAACG [G6A A37U A40C], for which the yeast fitness is not above 0.5.
As to GUUCCAUUGGCGUAAUGGUGACGCGUCUCCCUCCUAAGGAGAAGGCUGCGGGUUCGAGUCCCGUACGGAACG [G6A A20G A45G], the yeast fitness worked out at 0.803.
GUUCCAUUGGCGUAAUGGUAACGCGUCUCCCUCCUUGGGCGAAGACUGCGGGUUCGAGUCCCGUAUGGAACG [G6A A36U A37G A40C C66U]: the yeast fitness is not above 0.5.
For the variant GUUCCAUUGGCGUAAUGGUUACGCGUAUCCCUCCUAAGGAGAAGACUGCGGGUUCGUGUCCAGUACGGAACG [G6A A20U C27A A57U C62A], the yeast fitness is not above 0.5.
In the case of GUUCCAUUGGCGUAAUGGUAGCGCGUCUCCCUCCUAAGGAGAAGACUGCGGGUUCGAGUCCCGUACGGAACG [G6A A21G], the yeast fitness stood at 0.965.
For GUUCCAUUGGCGUAAUGGUACCGCGUCUCCCUCCUAAGGAGAAGACAGCGGGUUCGAGUCACGUACGGACCG [G6A A21C U47A C61A A70C], the yeast fitness is not above 0.5.
The value for GUUCCAUUGGCGUAAUGGUGACGCGUCUCCCUCCUAAGGAGAAGACUGCGGGUUCGAGUGCCGUACGGAACG [G6A A20G C60G] was not above 0.5.
The figure for GUUCCAUUGGCGUAAUGGUACCGCGUCUCCCUCCUAAGGAGGAGACUGCGGGUUCGAGUCCCGUACGGAACG [G6A A21C A42G] is 0.692; for GUUCCAUUGGCGUAAUGGUGACGCGUCUCCCUCCUGAGGAGAAGACUGGGGGUUCGAGUCCCGUACGGAACG [G6A A20G A36G C49G] it is not above 0.5.
For GUUCCAUUGGCGUAAUGGUUACGCAUCUCCCUCCUAAGGAGAAGACUGCGGGUUCGAGUCCCGUACGGAACG [G6A A20U G25A], the yeast fitness came to 0.574.
On to GUUCCAUUGGCGUAAUGGUAACGCGUCUCCCUCCUUAGGAGAAGACUGGGGGUUCGAGUCCUGUACGGAACG [G6A A36U C49G C62U], for which the yeast fitness is not above 0.5.
The figure for GUUCCAUUGGCGUAAUGGUGACGCGUCUCCCUCCUAAGGAGAAGACUGCGGGUUCGAGUCCCGUACGGAACG [G6A A20G] is 0.897.
The figure for GUUCCAUUGGCGUAAUGGUAUCGCGUCUCCCUCCUAAGGAGAAGACUGCGGGUUCGAGUCCUGUACGGAACG [G6A A21U C62U] is not above 0.5.
The figure for GUUCCAUUGGCGUAAUGGUGACGCGUCUCCCUCCUAAGGAGAAGACUGAGGGUUCGAGUCCCGUACGGAACG [G6A A20G C49A] is 0.616; for GUUCCAUUGGCGUAAUGGUAACGCGUCUCCCUCCUAAGGCCAAGACUGCGGGUUCGAGUCCCGUACGCAACG [G6A A40C G41C G68C] it is not above 0.5.
Consider GUUCCAUUGGCGUAAUGGUCACGCGUCUCCCUCCUAAGGAGAAGACUGCGGGUUCGAGUCCCGUAAGGAACG [G6A A20C C66A], for which the yeast fitness was 0.549.
With GUUCCAUUGGCGUAAUGGUUACGCGUCUCCCUCCUAAGGAGAAGAAUGCGGGUUGGAGUCCCGUACGGAACG [G6A A20U C46A C55G], the yeast fitness is not above 0.5.
GUUCCAUUGGCGUAAUGGUACCGCGUCUCCCUGCUAAGGAGAAGACUGCGGGUUCGAGUCCCGUACGGAACG [G6A A21C C33G]: the yeast fitness was not above 0.5.
As for GUUCCAUUGGCGUAAUGGUAACGCGUCUCCCUCCUCAGGUGAAGACUGCGGGUUCGAGUCCCGUACGGAACG [G6A A36C A40U], the yeast fitness is not above 0.5.
With GUUCCAUUGGCGUAAUGGUCACGCGUCUCCCUCAUAAGGAGAAGUUUGCGGGUUCGCGUCCCGUACGGAACG [G6A A20C C34A A45U C46U A57C], the yeast fitness was not above 0.5.
GUUCCAUUGGCGUAAUGGUGACGUGUCUCCCUCCUAAGGAGAAGACUGCGGGUUCGAGUCCCGUACGGAACG [G6A A20G C24U]: the yeast fitness amounted to 0.612.
Consider GUUCCAUUGGCGUAAUGGUAACGCGUCUCCCUCCUUAGGAGAAGACUGCGGGUUCGAGUCCCGUAAGCAACG [G6A A36U C66A G68C], for which the yeast fitness is not above 0.5.
In the case of GUUCCAUUGGCGUAAUGGUCACGCGUCUCCCUCCUAAGGAGAAGAGUGCGGGUUCGAGUCCCGUACGGAACG [G6A A20C C46G], the yeast fitness was determined as 0.696.
The figure for GUUCCAUUGGCGUAAUGGUAACGCGUCUCCCUCCUAUGGAGAAGACUGCGGGUUCGAGUCCUGUACGGAACG [G6A A37U C62U] is not above 0.5; for GUUCCAUUGGCGUAAUGGUCACCCGUAUCCCUCCUAAGGAGAAGACUGCGGGUUCGAGUCCCGUACGGAACG [G6A A20C G23C C27A] it is not above 0.5.
GUUCCAUUGGCGUAAUGGUGGCGCGUCUGCCUCCUAAGGAGAAGACUGCGGGUUCGAGUCCCGUACGGAACG [G6A A20G A21G C29G]: the yeast fitness was not above 0.5.
For GUUCCAUUGGCGUAAUGGUAGCGCGUCUCCCUCCUAAGGAGAAGACUGUGGGUUCGAGUCCCGUACGGAACG [G6A A21G C49U], the yeast fitness amounted to 0.791.
For GUUCCAUUGGCGUAAUGGUAACGCGUCUCCCUCCUACGGAGAAGACUGCGGGUUCGAGUCCCGUACGGAACG [G6A A37C], the yeast fitness was determined as 0.824.
On to GUUCCAUUGGCGUAAUGGUCACGCGUCUCCCUCCUAAGGAGAAGACUGCGGGUUCGAGUCCCGUACGGAUCG [G6A A20C A70U], for which the yeast fitness came to 0.739.
On to GUUCCAUUGGCGUAAUGGUUACGCGUCUCCCUCCUAAGGAGAAGACUGUUGGUUCGAGUCCCGUACGGAACG [G6A A20U C49U G50U], for which the yeast fitness was not above 0.5.

The values above are taken from the RNAGym collection of RNA variant scans (doi:10.1126/science.aae0568).
